Calls of active or inactive are those of the source. No cut-off for these calls is given here.
Key:
[1] = system: Human betaherpesvirus 5; test: Antiviral activity against Human cytomegalovirus infected in MRC5 cells measured after 6 days by fluorescence based microscopic analysis; format: functional, cell-based
Method in brief: (§1)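 MRC-5 primary fibroblasts in phenol red-free DMEM with 10% FBS were seeded 8k/well. At 24 h they were treated with compound, infected with hCMV ANCHOR at MOI 1, and fixed 6 days post infection. High-content imaging gave infection rate (fluorescent/total cells) and replication (integrated ANCHOR spot intensity) over ≥1000 cells/well, normalized to DMSO; mean of three wells ± SD.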

[2] = system: Human betaherpesvirus 5; test: Antiviral activity against Human cytomegalovirus infected in ARPE-19 cells measured after 10 days by fluorescence based microscopic analysis; format: functional, cell-based
Method in brief: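 Cells were ARPE-19 in phenol red-free DMEM with 10% FBS, seeded 8k/well. At 24 h they received a range of compound concentrations and hCMV ANCHOR at MOI 10, then were fixed 10 days post infection. Imaging scored infection rate (fluorescent/total cells) and ANCHOR spot intensity over ≥1000 cells/well, normalized to DMSO and used to derive IC50; mean of three wells ± SD.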

[3] = Selectivity index, ratio of CC50 for human ARPE-19 cells assessed as reduction in nuclei count measured after […] 33342 staining based microscopic analysis to EC50 Human cytomegalovirus infected in ARPE-19 cells measured after 10 days by microscopic analysis; format: toxicity, cell-based; details: read-out: Ratio CC50/EC50
Method in brief: (§2)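 CC50 comes from Hoechst nuclei counts after compound treatment, normalized to DMSO. IC50 comes from hCMV ANCHOR infection at MOI 1 in MRC-5 (read 6 dpi) or MOI 10 in ARPE-19 (read 10 dpi). Infection rate is fluorescent cells over total cells, from at least 1000 cells per well, in triplicate wells. SI is CC50 divided by IC50.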

[4] = Cytotoxicity against human ARPE-19 cells assessed as reduction in nuclei count measured after 10 days for Hoechst 33342 staining based microscopic analysis; format: cell-based; details: time 10 day
Method in brief: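 ARPE-19 epithelial cells seeded at 8k/well in complete DMEM with 10% FBS and treated with increasing compound concentrations 24 h later. Incubated 10 days at 37 °C. Formalin-fixed, stained with Hoechst 33342 (1 μg mL–1), and nuclei counted by high-content imaging. Counts normalized to DMSO wells. CC50 is the concentration reducing nuclei count by 50%. Mean of two wells ± SD.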

[5] = Cytotoxicity against human MRC5 cells assessed as reduction in nuclei count measured after 6 days for Hoechst 33342 staining based microscopic analysis; format: cell-based; details: time 6 day
Method in brief: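 MRC-5 fibroblasts seeded at 8k/well in complete DMEM with 10% FBS and treated 24 h later with increasing compound concentrations. Incubated 6 days at 37 °C, 5% CO2. Formalin-fixed, Hoechst 33342 (1 μg mL–1) stained, and nuclei counted by high-content imaging. Counts normalized to DMSO wells. CC50 is the concentration halving the nuclei count. Mean of two wells ± SD.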

[6] = Selectivity index, ratio of CC50 for human MRC5 cells assessed as reduction in nuclei count measured after 6 days for Hoechst 33342 staining based microscopic analysis to EC50 Human cytomegalovirus infected in MRC5 cells measured after 6 days by microscopic analysis; format: toxicity, cell-based; details: time 6 day, read-out: Ratio CC50/EC50; method in brief: as §2
[7] = system: Human betaherpesvirus 5; test: Antiviral activity against Human cytomegalovirus infected in MRC5 cells assessed as reduction in viral plaque at 0.3 uM measured after 6 days by microscopic analysis; format: functional, cell-based; details: time 6.0 day
Method in brief: (§3)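 MRC-5 fibroblasts seeded at 8k cells/well and infected 24 h later with fluorescent hCMV ANCHOR strain at MOI 1, with compound added at increasing concentrations. Cultured 6 days, fixed with formalin, nuclei stained with Hoechst, and imaged by high-content microscopy. Fluorescent plaques and replication centres were scored against DMSO-treated cells.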

[8] = system: Human betaherpesvirus 5; test: Antiviral activity against Human cytomegalovirus harboring ANCHOR infected in ARPE-19 cells assessed as reduction in viral infection measured after 10 days by microscopic analysis relative to control; details: time 10.0 day
[9] = system: Human betaherpesvirus 5; test: Antiviral activity against Human cytomegalovirus harboring ANCHOR infected in MRC5 cells assessed as reduction in viral infection at measured after 6 days by microscopic analysis relative to control; format: functional, cell-based; details: time 6.0 day; method in brief: as §1
[10] = system: Human betaherpesvirus 5; test: Antiviral activity against Human cytomegalovirus infected in MRC5 cells assessed as reduction in viral plaque at 1.25 uM measured after 6 days by microscopic analysis; format: functional, cell-based; details: time 6.0 day; method in brief: as §3
[11] = Human betaherpesvirus 5, ARPE-19, 240 h, read-out: IC50
[12] = Human betaherpesvirus 5, MRC5, 144 h, read-out: IC50

SMILES	IC50 ([1]; mrc5)	IC50 [2, 11] [µM]	selectivity ratio [3]	CC50 at 240 h [4] [µM]	CC50 at 144 h [5] [µM]	IC50 [1, 12] [µM]	selectivity ratio at 144 h [6]	IC50 ([2]; arpe-19)	Activity [7]	Activity [8]	Activity [9]	Activity [10]
O=[N+]([O-])c1cc(F)cc(-c2c3nc(c4ccc([nH]4)c(-c4cc(F)cc([N+](=O)[O-])c4)c4ccc([nH]4)c(-c4cc(F)ccc4[N+](=O)[O-])c4ccc2[nH]4)C=C3)c1	Not Active	0.32	51	16.5	18							
O=[N+]([O-])c1ccc(-c2c3nc(c4ccc([nH]4)c(-c4ccc([N+](=O)[O-])cc4F)c4ccc([nH]4)c(-c4ccc([N+](=O)[O-])cc4F)c4ccc2[nH]4)C=C3)c(F)c1		0.25	21.2	5.3	3.4	0.7	4.5					
CN(C)c1ccc(-c2c3nc(c4ccc([nH]4)c(-c4ccc(N(C)C)cc4[N+](=O)[O-])c4ccc([nH]4)c(-c4ccc(N(C)C)cc4[N+](=O)[O-])c4ccc2[nH]4)C=C3)c([N+](=O)[O-])c1	Not Active			> 50	> 50			Not Active				
O=[N+]([O-])c1cccc(-c2c3nc(c4ccc([nH]4)c(-c4cccc([N+](=O)[O-])c4)c4ccc([nH]4)c(-c4ccccc4)c4ccc2[nH]4)C=C3)c1	Not Active			> 50	> 50			Not Active				
O=[N+]([O-])c1ccc(F)c(-c2c3nc(c4ccc([nH]4)c(-c4c(F)ccc([N+](=O)[O-])c4F)c4ccc([nH]4)c(-c4c(F)ccc([N+](=O)[O-])c4F)c4ccc2[nH]4)C=C3)c1F		0.31	31.6	9.8	8.77	0.86	10.2					
O=[N+]([O-])c1cc(F)cc(-c2c3ccc([nH]3)c(-c3cc(F)ccc3[N+](=O)[O-])c3nc(c4ccc([nH]4)c(-c4cc(F)ccc4[N+](=O)[O-])c4ccc2[nH]4)C=C3)c1		0.22	> 227	> 50	> 50	2	> 25		Active	Dose-dependent effect	Dose-dependent effect	Active
O=[N+]([O-])c1ccc(-c2c3nc(c4ccc([nH]4)c(-c4ccc([N+](=O)[O-])c(F)c4)c4ccc([nH]4)c(-c4ccc([N+](=O)[O-])c(F)c4)c4ccc2[nH]4)C=C3)cc1F	Not Active			> 50	> 50			Not Active				
O=[N+]([O-])c1cc(-c2c3nc(c4ccc([nH]4)c(-c4cc([N+](=O)[O-])c(Br)cc4F)c4ccc([nH]4)c(-c4cc([N+](=O)[O-])c(Br)cc4F)c4ccc2[nH]4)C=C3)c(F)cc1Br	Not Active			> 50	> 50			Not Active				
O=[N+]([O-])c1cc(C(F)(F)F)ccc1-c1c2nc(c3ccc([nH]3)c(-c3ccc(C(F)(F)F)cc3[N+](=O)[O-])c3ccc([nH]3)c(-c3ccc(C(F)(F)F)cc3[N+](=O)[O-])c3ccc1[nH]3)C=C2		5	> 10	> 50	> 50	2.8	> 17					
O=[N+]([O-])c1cccc(-c2c3nc(c4ccc([nH]4)c(-c4cccc([N+](=O)[O-])c4)c4ccc([nH]4)c(-c4ccc(F)c([N+](=O)[O-])c4)c4ccc2[nH]4)C=C3)c1	Not Active	5	> 10	> 50	> 50							
O=[N+]([O-])c1ccc(F)cc1-c1c2nc(c3ccc([nH]3)c(-c3cc(F)ccc3[N+](=O)[O-])c3ccc([nH]3)c(-c3cc(F)ccc3[N+](=O)[O-])c3ccc1[nH]3)C=C2		5.2	> 10	> 50	> 50	7.1	> 7					
O=[N+]([O-])c1cc(-c2c3nc(c4ccc([nH]4)c(-c4ccc(F)c([N+](=O)[O-])c4)c4ccc([nH]4)c(-c4ccc(F)c([N+](=O)[O-])c4)c4ccc2[nH]4)C=C3)ccc1F	Not Active			> 50	> 50			Not Active				
O=[N+]([O-])c1cc(F)ccc1-c1c2nc(c3ccc([nH]3)c(-c3ccc(F)cc3[N+](=O)[O-])c3ccc([nH]3)c(-c3ccc(F)cc3[N+](=O)[O-])c3ccc1[nH]3)C=C2		4.3	> 11	> 50	> 50	3	> 16			Dose-dependent effect	Dose-dependent effect	
O=[N+]([O-])c1ccc(Cl)cc1-c1c2nc(c3ccc([nH]3)c(-c3cc(Cl)ccc3[N+](=O)[O-])c3ccc([nH]3)c(-c3cc(Cl)ccc3[N+](=O)[O-])c3ccc1[nH]3)C=C2	Not Active			> 50	> 50			Not Active				
O=[N+]([O-])c1cc(F)cc(-c2c3nc(c4ccc([nH]4)c(-c4cc(F)cc([N+](=O)[O-])c4)c4ccc([nH]4)c(-c4cc(F)cc([N+](=O)[O-])c4)c4ccc2[nH]4)C=C3)c1	Not Active	1.9	> 26	> 50	> 50							

— ChEMBL document CHEMBL4699411, “A3- and A2B-nitrocorroles: synthesis and antiviral activity evaluation against human cytomegalovirus infection” (RSC Med Chem, 2020)
